Laboratory results taken from article PMC8504815 (Clinical and Translational Science, 2021).
“Also recorded” adds a separate entry of the source.

Key:
[1] = Blood pharmacokinetics, single ascending dose; assay type: in vivo, human
Procedure, shortened: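 Ten cohorts of 8 healthy adults aged 18–65 were randomized 3:1 to one fasted oral dose (0.5–600 mg) or placebo, double-blind. Blood was taken predose and at protocol timepoints up to day 8, and drug was measured by validated LC-MS/MS. Dose proportionality used regression of log Cmax and AUC on log dose, giving the slope with 90% CI.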

[2] = Blood pharmacokinetics, multiple ascending dose; assay type: in vivo, human; conditions: for CLss/F: apparent total body clearance from blood at steady state; for CLss/F / AUC(0-t) / Cmax: mean (SD); for half-life: terminal half-life; for half-life / Tmax: median (minimum-maximum)
Procedure, shortened: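 Fasted healthy subjects with asymptomatic atopic diathesis were randomized 3:1 to oral drug or placebo, q.d. or b.i.d., through day 12. Blood was sampled predose and to 24 h on day 1 (b.i.d. to 12 h), then at trough and 2 h postdose. Urine was also collected. Assay was LC-MS/MS. Log Cmax/AUC was regressed on log dose (slope, 90% CI).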

Food effect = assay type: in vivo, human; conditions: for MRT: mean (SD)
BTK = BTK (Homo sapiens, UniProt Q06187); assay: BTK occupancy in blood; assay type: in vivo
basophils [3] = assay: Basophil activation; assay type: in vivo, human; conditions: for trough inhibition of CD203c: day 12; for inhibition of CD203c+ basophils, peak: 8 h on day 1
Procedure, shortened: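 Heparinized whole blood was drawn at set timepoints from MAD subjects (healthy, asymptomatic atopic diathesis; oral q.d. or b.i.d.). It was stimulated ex vivo with anti-IgE for 25 minutes at 37°C/5% CO₂. CD63+ and CD203c+ basophils were counted as a percentage by flow cytometry and expressed as % inhibition versus baseline. Subjects with baseline CD63+ stimulation below 10% were excluded.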

skin prick test wheal = assay: Skin prick test; assay type: in vivo, human; conditions: MAD
Procedure, shortened: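 MAD subjects with atopic diathesis had skin prick tests to known allergens from 7 undiluted allergens (pollens, house dust mite, cat and horse dander). Tests were done at day −1, day 1 predose/2/8 h, day 2 predose and day 12 predose/8/24/96 h. Wheal diameter was the mean of the longest and perpendicular diameters. The predose average (day −1 and day 1) was compared with the average of all 7 postdose tests.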

Safety and tolerability = assay type: in vivo, human; conditions: for dose-limiting toxicity: up to highest dose tested
[4] = statement in discussion, no value or reference printed; cited from earlier work
basophils [5] = conditions: doses >=200 mg; not sustained beyond; cited from earlier work
[6] = human, whole blood, oral, 100 mg, MAD 100 mg b.i.d., Day 1
[7] = human, whole blood, oral, 100 mg, MAD 100 mg b.i.d., Day 12
[8] = human, whole blood, oral, 200 mg, MAD 200 mg b.i.d., Day 12
[9] = human, whole blood, oral, 600 mg, MAD 600 mg q.d., Day 1

Chain of BTK (Q06187 whole entry): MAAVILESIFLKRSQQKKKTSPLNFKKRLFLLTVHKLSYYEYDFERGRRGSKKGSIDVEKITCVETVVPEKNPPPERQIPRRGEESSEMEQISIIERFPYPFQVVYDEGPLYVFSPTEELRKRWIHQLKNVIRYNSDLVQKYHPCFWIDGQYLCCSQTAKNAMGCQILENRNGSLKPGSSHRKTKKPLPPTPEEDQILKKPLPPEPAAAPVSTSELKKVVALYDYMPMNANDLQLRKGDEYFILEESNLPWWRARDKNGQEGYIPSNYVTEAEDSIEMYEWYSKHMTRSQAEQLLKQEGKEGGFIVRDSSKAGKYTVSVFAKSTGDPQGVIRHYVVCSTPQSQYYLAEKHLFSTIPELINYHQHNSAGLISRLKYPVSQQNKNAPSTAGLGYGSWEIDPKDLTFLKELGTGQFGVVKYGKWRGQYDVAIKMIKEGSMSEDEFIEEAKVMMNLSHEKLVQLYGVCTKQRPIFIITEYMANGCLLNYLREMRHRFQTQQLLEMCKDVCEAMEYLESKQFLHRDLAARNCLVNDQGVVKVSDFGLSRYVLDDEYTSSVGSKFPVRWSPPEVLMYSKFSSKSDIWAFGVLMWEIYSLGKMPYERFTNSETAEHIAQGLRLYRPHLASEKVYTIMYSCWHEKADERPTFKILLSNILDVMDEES

C=CC(=O)N(C)CCOc1c(N)ncnc1-c1cc(F)cc(NC(=O)c2ccc(C3CC3)cc2F)c1C [Remibrutinib]
dose proportionality of Cmax, AUCinf, AUClast over the full dose range ([1]; SAD cohorts): not demonstrated
half-life ([1]; human, whole blood, oral): 1 to 2 h
Tmax ([1]; human, whole blood, po): 0.5 to 1.25 h
CLss/F ([2]; MAD 100 mg b.i.d., Day 12): 255 (153) L/h
CLss/F ([2]; MAD 100 mg q.d., Day 12): 198 (88.7) L/h
CLss/F ([2]; MAD 200 mg b.i.d., Day 12): 267 (126) L/h
CLss/F ([2]; MAD 400 mg q.d., Day 12): 366 (150) L/h
CLss/F ([2]; MAD 600 mg q.d., Day 12): 521 (131) L/h
dose proportional increases of Cmax and AUC over the full dose range ([2]; MAD cohorts): not observed
time to steady-state ([2]; MAD cohorts): third day of dosing
direct renal excretion, contribution to total apparent blood clearance ([2]; across doses in all MAD cohorts, urine): ~ 1%
AUC(0-t) ([2]; human, whole blood, oral, 100 mg, AUC0–12 h, MAD 100 mg b.i.d., Day 12): 496 ng·h/mL
AUC(0-t) ([2]; human, whole blood, oral, 100 mg, AUC0–24 h, MAD 100 mg q.d., Day 12): 485 ng·h/mL
AUC(0-t) ([2]; human, whole blood, oral, 100 mg, AUClast, MAD 100 mg b.i.d., Day 12): 518 ng·h/mL
Cmax [2, 6]: 180 ng/mL
Cmax [2, 7]: 306 ng/mL
half-life ([2]; human, whole blood, oral, 100 mg, T1/2, MAD 100 mg b.i.d., Day 12): 2.84 h
Tmax [2, 6]: 1.5 h
Tmax [2, 7]: 0.775 h
AUC(0-t) ([2]; human, whole blood, oral, 200 mg, AUC0–12 h, MAD 200 mg b.i.d., Day 1): 464 ng·h/mL
AUC(0-t) ([2]; human, whole blood, oral, 200 mg, AUC0–12 h, MAD 200 mg b.i.d., Day 12): 890 ng·h/mL
AUC(0-t) ([2]; human, whole blood, oral, 200 mg, AUClast, MAD 200 mg b.i.d., Day 1): 464 ng·h/mL
Cmax ([2]; human, whole blood, oral, 200 mg, MAD 200 mg b.i.d., Day 1): 236 ng/mL
Cmax [2, 8]: 347 ng/mL
half-life ([2]; human, whole blood, oral, 200 mg, T1/2, MAD 200 mg b.i.d., Day 12): 12.4 h
Tmax [2, 8]: 0.992 h
AUC(0-t) ([2]; human, whole blood, oral, 400 mg, AUC0–24 h, MAD 400 mg q.d., Day 1): 977 ng·h/mL
AUC(0-t) ([2]; human, whole blood, oral, 600 mg, AUC0–24 h, MAD 600 mg q.d., Day 1): 1080 ng·h/mL
AUC(0-t) ([2]; human, whole blood, oral, 600 mg, AUC0–24 h, MAD 600 mg q.d., Day 12): 1230 ng·h/mL
Cmax [2, 9]: 550 ng/mL
Tmax [2, 9]: 0.75 h
MRT ([2]; human, whole blood, oral, mean residence time (MRT), multiple doses (q.d. and b.i.d.), overall statement): < 3 h
mean residence time (MRT) ([2]; multiple doses (q.d. and b.i.d.), overall statement): ~ 3 h
number of doses to steady state ([2]; overall statement in discussion): less than 5 doses
accumulation with multiple doses ([2]; q.d. and b.i.d. dosing): no pronounced accumulation; also recorded: no marked accumulation
Delay of median Tmax, fed vs fasted (Food effect; 60 mg single dose, standardized high-fat breakfast): ~ 2 h
Cmax geometric mean ratio (fed vs fasted) (Food effect; 60 mg single dose, 90% CI 0.638-1.01): 0.801
AUClast geometric mean ratio (fed vs fasted) (Food effect; 60 mg single dose, 90% CI 1.14-1.47): 1.30
effect of food intake on exposure (Food effect; 60 mg, fed vs fasted): no clinically relevant effect
MRT (Food effect; human, whole blood, oral, 60 mg, 60 mg single dose, Fasted): 2.29 ± 0.72 h
MRT (Food effect; human, whole blood, oral, 60 mg, 60 mg single dose, Fed): 4.17 ± 1.2 h
Tmax (Food effect; human, whole blood, oral, 60 mg, Tmax, 60 mg single dose, Fed, median (min-max)): 2.78 h
BTK occupancy in blood (BTK; MAD, doses >=50 mg, over the measured dosing period, complete = >95%): maintained complete BTK occupancy
BTK occupancy in blood (BTK; SAD, lowest dose of 0.5 mg): no BTK occupancy
lowest dose showing both complete BTK occupancy and almost complete basophil inhibition (BTK; single dose): 30 mg
trough level inhibition of CD63 (basophils [3]; MAD 10 mg q.d., last day of dosing): 80%
trough inhibition of CD203c (basophils [3]; MAD 100 mg b.i.d.): 63%
inhibition of CD203c+ basophils, peak (basophils [3]; MAD 200 mg b.i.d.): 81.8%
trough inhibition of CD203c (basophils [3]; MAD 200 mg b.i.d.): 67%
inhibition of CD203c+ basophils, peak (basophils [3]; MAD 400 mg q.d.): 84%
inhibition of blood basophil activation (CD63 expression) (basophils [3]; MAD daily dose >=50 mg, day 1-12 incl. day 12 predose): Near complete; also recorded: Full inhibition
basophil inhibition (CD63 expression) (basophils [3]; SAD 60 mg, after 24 h): ~90%
inhibition of CD203c basophil activation marker (basophils [3]; SAD 200 mg cohort, at 8 h): up to 79.4%
basophil inhibition (CD63 expression) (basophils [3]; SAD, doses >=100 mg): almost complete inhibition
skin prick test (SPT) inhibition (skin prick test wheal; day 12 predose, >=100 mg q.d.): Near complete
average decrease in wheal size (SPT) (skin prick test wheal; doses >=100 mg q.d., across all tests, subjects with atopic diathesis): ~ 3 mm
hematomas (Safety and tolerability; 100 mg MAD cohort, after trauma / vessel puncture, resolved spontaneously): two hematomas
self-limiting epistaxis (Safety and tolerability; 600 mg MAD group, both had history of repeated epistaxis): Two subjects
headache (most common AE) (Safety and tolerability; FE cohort, 2/12): 16.7%
Subjects with at least 1 AE (Safety and tolerability; FE cohort, 7 of 12 subjects): 58.3%
incidence of AEs (Safety and tolerability; FE cohort, fasted condition): 16.7%
incidence of AEs (Safety and tolerability; FE cohort, fed condition): 50%
AE severity: Mild (Safety and tolerability; Food effect cohort, N = 12): 7 (58.3) n (%)
AE severity: Moderate (Safety and tolerability; Food effect cohort, N = 12): 1 (8.3) n (%)
Headache (Safety and tolerability; Food effect cohort, N = 12): 2 (16.7) n (%)
Nasopharyngitis (Safety and tolerability; Food effect cohort, N = 12): 1 (8.3) n (%)
Study drug-related AEs (Safety and tolerability; Food effect cohort, N = 12): 3 (25.0) n (%)
Subjects with at least 1 AE (Safety and tolerability; Food effect cohort, N = 12): 7 (58.3) n (%)
subjects with AEs suspected to be related to the study drug (Safety and tolerability; MAD cohorts, 5/48): 10.4%
incidence of AEs (subjects with at least 1 AE) (Safety and tolerability; MAD cohorts, 24 subjects on remibrutinib): 50.0%
AE severity: Mild (Safety and tolerability; MAD cohorts, all doses, N = 48): 22 (45.8) n (%)
AE severity: Moderate (Safety and tolerability; MAD cohorts, all doses, N = 48): 5 (10.4) n (%)
AE severity: Severe (Safety and tolerability; MAD cohorts, all doses, N = 48): 1 (2.1) n (%)
Headache (Safety and tolerability; MAD cohorts, all doses, N = 48): 5 (10.4) n (%)
Nasopharyngitis (Safety and tolerability; MAD cohorts, all doses, N = 48): 3 (6.3) n (%)
Study drug-related AEs (Safety and tolerability; MAD cohorts, all doses, N = 48): 5 (10.4) n (%)
Subjects with at least 1 AE (Safety and tolerability; MAD cohorts, all doses, N = 48): 24 (50.0) n (%)
Toothache (Safety and tolerability; MAD cohorts, all doses, N = 48): 1 (2.1) n (%)
AEs reported (Safety and tolerability; SAD 100 and 200 mg cohorts): No AEs
Subjects with at least 1 AE (Safety and tolerability; SAD cohorts, 17 subjects on remibrutinib): 28.3%
AE severity: Mild (Safety and tolerability; SAD cohorts, all doses, N = 60): 16 (26.7) n (%)
AE severity: Moderate (Safety and tolerability; SAD cohorts, all doses, N = 60): 1 (1.7) n (%)
Headache (Safety and tolerability; SAD cohorts, all doses, N = 60): 6 (10.0) n (%)
Nasopharyngitis (Safety and tolerability; SAD cohorts, all doses, N = 60): 4 (6.7) n (%)
Study drug-related AEs (Safety and tolerability; SAD cohorts, all doses, N = 60): 7 (11.7) n (%)
Subjects with at least 1 AE (Safety and tolerability; SAD cohorts, all doses, N = 60): 17 (28.3) n (%)
subjects with AEs suspected to be related to the study drug (Safety and tolerability; SAD cohorts, all on remibrutinib, of 80 subjects): 7 subjects
changes in hematology, biochemistry, urinalysis parameters (vital signs, ECG) (Safety and tolerability; all cohorts): No clinically significant changes
dose-limiting toxicity (Safety and tolerability; all doses): without any dose‐limiting toxicity
dose-limiting toxicity (Safety and tolerability; all doses, listed as remibrutinib): No dose‐limiting toxicity
tolerability (Safety and tolerability; all evaluated doses, up to 600 mg oral): well‐tolerated
SAEs or deaths (Safety and tolerability; any cohort, overall summary): No SAEs or deaths
risk of bleeding (Safety and tolerability; any dose, bruising log and coagulation testing): no increased risk of bleeding
solubility [4]: low solubility

C[C@H]1CN(C2COC2)CCN1c1ccc(Nc2cc(-c3ccnc(N4CCn5c(cc6c5CC(C)(C)C6)C4=O)c3CO)cn(C)c2=O)nc1 [fenebrutinib]
duration of more than 90% CD63 inhibition (basophils [5]): ≤ 8 h
